In ChEMBL document CHEMBL5321214, “Targeting the multifaceted neurotoxicity of Alzheimer's disease by tailored functionalisation of the curcumin scaffold” (Eur J Med Chem, 2023):
Activity calls are given as the source filed them. The calls are words filed in the database; no cut-off is given here.

How the values were obtained:
[1] = tested on: Drosophila; assay: Downregulation of SOD1 transcript expression in Spastin Drosophila (Tubulin/Gal4 RNAi DSpast) neurodegenerative model at 10 uM flies raised in compound-enriched food by real-time PCR analysis; assay type: functional
How it was run: (§1)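 Total RNA from 5 third-instar Spastin-RNAi larvae raised on standard or compound-enriched food; Tubulin-Gal4/+ as control line. One-step SYBR RT-qPCR normalised to Rp49 by the 2^−ΔΔCt method. n = 3 experiments; one-way ANOVA, Tukey's test.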

[2] = tested on: Microglia; assay: Antiinflammatory activity against Sprague-Dawley rat microglial cells assessed as downregulation of TNF-alpha mRNA expression at 2.5 uM pretreated with compound for 1 hr followed by LPS stimulation for 6 hrs by real-time PCR analysis; assay type: functional, cell-based; conditions: time 7.0 hrs
How it was run: (§2)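 Primary cortical microglia (postnatal day 1 rat pups, shaken off mixed glial cultures, ~97% Iba1-positive). Compound (DMSO ≤0.1%) for 1 h, then 100 ng/mL ultra-pure E. coli LPS for 6 h. QIAzol RNA extraction, SuperScript IV reverse transcription, real-time PCR. Mean ± SEM, n = 3 in triplicate; one-way ANOVA, Holm-Sidak test.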

[3] = Toxicity against Drosophila W1118 assessed as proportion of eclosed-flies at 1 uM measured after 72 hrs
[4] = Toxicity against Drosophila W1118 assessed as proportion of eclosed-flies at 10 uM measured after 72 hrs
[5] = Effect on IL-1 beta release in Sprague-Dawley rat microglial cells at 2.5 uM by ELISA; assay type: toxicity, cell-based; conditions: microglia
How it was run: (§3)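 Primary cortical rat microglia in DMSO (≤0.1%) or vehicle for 1 h, then 100 ng/mL LPS for 24 h. TNF-α and IL-1β in culture medium by ELISA against standard curves (pg/mL), expressed as % of LPS-stimulated cultures. Mean ± SEM of 3 independent experiments; one-way ANOVA, Holm-Sidak test.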

[6] = tested on: SH-SY5Y; assay: Antioxidant activity in human SH-SY5Y cells assessed as increase in intracellular GSH level at 2.5 uM incubated for 24 hrs by […] fluorescence analysis; assay type: functional
How it was run: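 SH-SY5Y (2×10^4 cells/well) grown 24 h, then exposed to 2.5 μM for 24 h at 37 °C. Fluorescent probe added 30 min at 37 °C; read at ex 355/em 460 nm. GSH (μM) from a GSH standard curve. Mean ± SEM of three experiments; one-way ANOVA with Dunnett's test.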

[7] = target: Keap1/Nrf2 (Homo sapiens) (UniProt Q16236+Q14145); assay: Activation of Keap1/Nrf2 in human SH-SY5Y cells assessed as Nrf2 nuclear translocation by measuring increase in nuclear to cytosolic Nrf2 ratio at 2.5 uM incubated for 3 hrs by western blot analysis; assay type: cell-based; conditions: filed as activator
How it was run: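 SH-SY5Y seeded 2×10^6 cells/dish, grown 24 h, then exposed 3 h at 37 °C, 5% CO2. Nuclear and cytosolic fractions immunoblotted for Nrf2, membranes stripped and reprobed for β-actin and lamin B1 as loading references. Mean ± SEM of three independent experiments; one-way ANOVA with Dunnett's test.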

[8] = Effect on TNF-alpha release in Sprague-Dawley rat microglial cells at 2.5 uM by ELISA; assay type: toxicity, cell-based; conditions: microglia; how it was run: as §3
[9] = tested on: Drosophila; assay: Downregulation of Nrf2 transcript expression in Spastin Drosophila (Tubulin/Gal4 RNAi DSpast) neurodegenerative model at 10 uM flies raised in compound-enriched food by real-time PCR analysis; assay type: functional; how it was run: as §1
[10] = Toxicity against Drosophila W1118 assessed as proportion of eclosed-flies at 30 uM measured after 72 hrs
[11] = tested on: Microglia; assay: Antiinflammatory activity against Sprague-Dawley rat microglial cells assessed as inhibition of LPS-induced IL-1 beta production at 1 to 2.5 uM pretreated with compound for 1 hr followed by LPS stimulation for 24 hrs by ELISA; assay type: functional, cell-based; conditions: dose 1-2.5 µM, time 25.0 hrs; how it was run: as §3
[12] = target: Amyloid-beta precursor protein (Homo sapiens) (UniProt P05067); assay: Anti-oligomeric activity against Abeta42 (unknown origin) assessed as depletion of the formation of toxic HMW Abeta42 oligomers at 1 uM measured at day 7 to 10 from sample solubilization by capillary electrophoresis assay; conditions: time 7-10 day
How it was run: (§4)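 Aβ42 stock diluted to 221 μM in 20 mM sodium phosphate pH 7.4 containing compound (ethanol stocks 1.53 mM). Capillary electrophoresis: BGE 80 mM sodium phosphate pH 7.4, 30 mbar × 3 s hydrodynamic injection, +12 kV, 25 °C, 200 nm detection. Oligomers assigned by effective mobility; HMW oligomer peak quantified semiquantitatively as normalised area %.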

[13] = tested on: Drosophila; assay: Antioxidant activity in Spastin Drosophila (Tubulin/Gal4 RNAi DSpast) neurodegenerative model assessed as decrease in intracelluar ROS level in brain at 10 uM flies raised in compound-enriched food by DHE staining based fluorescence analysis; assay type: functional, organism-based
How it was run: (§5)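 Spastin-RNAi (Tubulin-Gal4 cross, 28 °C) third-instar larvae raised on compound-enriched food, dissected in HL3, stained 30 min with 30 μM DHE, fixed in 4% PFA, DAPI counterstained. Confocal imaging (DHE 580–630 nm); two 2500 μm² ROIs per muscle or two 1900 μm² ROIs per brain, 10–15 larvae per group; DHE/DAPI ratio.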

[14] = tested on: Drosophila; assay: Effect on CAT transcript expression in Spastin Drosophila (Tubulin/Gal4 RNAi DSpast) neurodegenerative model at 10 uM flies raised in compound-enriched food by real-time PCR analysis; assay type: functional; how it was run: as §1
[15] = target: Amyloid-beta precursor protein (Homo sapiens) (UniProt P05067); assay: Anti-oligomeric activity against Abeta42 (unknown origin) assessed as depletion of the formation of toxic HMW Abeta42 oligomers at 2.5 uM measured after 2 to 10 days from sample solubilization by capillary electrophoresis assay; conditions: time 2-10 day; how it was run: as §4
[16] = tested on: Microglia; assay: Antiinflammatory activity against Sprague-Dawley rat microglial cells assessed as downregulation of NLRP3 mRNA expression at 2.5 uM pretreated with compound for 1 hr followed by LPS stimulation for 6 hrs by real-time PCR analysis; assay type: functional, cell-based; conditions: time 7.0 hrs; how it was run: as §2
[17] = Toxicity against Drosophila W1118 assessed as proportion of eclosed-flies at 20 uM measured after 72 hrs
[18] = tested on: Microglia; assay: Cytotoxicity against Sprague-Dawley rat microglial cells assessed as decrease in cell viability at 5 uM incubated for 24 hrs by MTT assay; assay type: toxicity, cell-based
How it was run: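 Primary rat microglia, 6×10^4 cells/well, switched to serum-free medium 1 h before 24 h exposure (1–20 μM, DMSO ≤0.1%). MTT 0.18 mg/mL for 4 h at 37 °C, formazan dissolved in DMSO, absorbance 570 nm (reference 630 nm). Vehicle-treated cells = 100% viability.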

[19] = Toxicity against Drosophila W1118 assessed as minimum toxic concentration by measuring eclosion rate measured for 72 hrs
[20] = target: Amyloid-beta precursor protein (Homo sapiens) (UniProt P05067); assay: Anti-oligomeric activity against Abeta42 (unknown origin) assessed as depletion of the formation of toxic HMW Abeta42 oligomers at 5 uM measured at day 7 from sample solubilization by capillary electrophoresis assay; conditions: time 7.0 day; how it was run: as §4
[21] = Toxicity against Drosophila W1118 assessed as proportion of eclosed-flies at 50 uM measured after 72 hrs
[22] = tested on: Drosophila; assay: Antioxidant activity in Spastin Drosophila (Tubulin/Gal4 RNAi DSpast) neurodegenerative model assessed as decrease in intracelluar ROS level in A2 muscle at 10 uM flies raised in compound-enriched food by DHE staining based fluorescence analysis; assay type: functional, organism-based; how it was run: as §5

Amyloid-beta precursor protein (Homo sapiens), sequence (P05067 whole entry): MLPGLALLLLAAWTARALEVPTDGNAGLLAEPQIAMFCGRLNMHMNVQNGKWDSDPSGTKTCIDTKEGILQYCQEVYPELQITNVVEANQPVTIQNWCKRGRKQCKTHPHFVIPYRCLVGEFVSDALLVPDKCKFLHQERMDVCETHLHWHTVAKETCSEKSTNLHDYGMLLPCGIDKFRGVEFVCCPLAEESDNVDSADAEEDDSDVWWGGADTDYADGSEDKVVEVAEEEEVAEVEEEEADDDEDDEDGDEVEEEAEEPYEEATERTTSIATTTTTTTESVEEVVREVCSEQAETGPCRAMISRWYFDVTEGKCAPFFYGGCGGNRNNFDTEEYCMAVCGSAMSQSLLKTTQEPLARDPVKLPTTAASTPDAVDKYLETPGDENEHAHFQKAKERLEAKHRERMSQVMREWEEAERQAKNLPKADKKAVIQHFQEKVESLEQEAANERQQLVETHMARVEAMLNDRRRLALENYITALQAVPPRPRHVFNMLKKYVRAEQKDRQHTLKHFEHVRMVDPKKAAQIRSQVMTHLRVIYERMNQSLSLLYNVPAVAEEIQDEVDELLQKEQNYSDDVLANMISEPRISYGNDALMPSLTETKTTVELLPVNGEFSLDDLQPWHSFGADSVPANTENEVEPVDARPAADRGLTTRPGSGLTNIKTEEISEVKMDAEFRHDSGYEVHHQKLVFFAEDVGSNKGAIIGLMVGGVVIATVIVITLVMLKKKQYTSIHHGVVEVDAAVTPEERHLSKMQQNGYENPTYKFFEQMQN
Keap1/Nrf2 (Homo sapiens), sequence (Q14145 whole entry, looked up): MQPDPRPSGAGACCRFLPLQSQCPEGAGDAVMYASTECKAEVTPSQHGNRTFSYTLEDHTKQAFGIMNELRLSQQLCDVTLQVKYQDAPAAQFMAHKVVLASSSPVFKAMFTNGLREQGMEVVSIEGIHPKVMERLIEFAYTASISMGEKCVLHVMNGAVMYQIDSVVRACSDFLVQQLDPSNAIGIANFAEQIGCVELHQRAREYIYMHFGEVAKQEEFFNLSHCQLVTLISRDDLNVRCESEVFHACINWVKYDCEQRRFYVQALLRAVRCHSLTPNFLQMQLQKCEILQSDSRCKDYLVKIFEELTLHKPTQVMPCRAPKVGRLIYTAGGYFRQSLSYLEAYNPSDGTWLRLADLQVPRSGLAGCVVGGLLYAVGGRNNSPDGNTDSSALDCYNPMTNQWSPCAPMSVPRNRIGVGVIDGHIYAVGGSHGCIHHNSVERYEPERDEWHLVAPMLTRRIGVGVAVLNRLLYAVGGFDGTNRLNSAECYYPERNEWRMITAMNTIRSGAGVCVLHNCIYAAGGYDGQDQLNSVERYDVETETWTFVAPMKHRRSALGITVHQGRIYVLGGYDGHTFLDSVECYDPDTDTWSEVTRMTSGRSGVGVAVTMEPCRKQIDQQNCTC
Keap1/Nrf2 (Homo sapiens), sequence (Q16236 whole entry, looked up): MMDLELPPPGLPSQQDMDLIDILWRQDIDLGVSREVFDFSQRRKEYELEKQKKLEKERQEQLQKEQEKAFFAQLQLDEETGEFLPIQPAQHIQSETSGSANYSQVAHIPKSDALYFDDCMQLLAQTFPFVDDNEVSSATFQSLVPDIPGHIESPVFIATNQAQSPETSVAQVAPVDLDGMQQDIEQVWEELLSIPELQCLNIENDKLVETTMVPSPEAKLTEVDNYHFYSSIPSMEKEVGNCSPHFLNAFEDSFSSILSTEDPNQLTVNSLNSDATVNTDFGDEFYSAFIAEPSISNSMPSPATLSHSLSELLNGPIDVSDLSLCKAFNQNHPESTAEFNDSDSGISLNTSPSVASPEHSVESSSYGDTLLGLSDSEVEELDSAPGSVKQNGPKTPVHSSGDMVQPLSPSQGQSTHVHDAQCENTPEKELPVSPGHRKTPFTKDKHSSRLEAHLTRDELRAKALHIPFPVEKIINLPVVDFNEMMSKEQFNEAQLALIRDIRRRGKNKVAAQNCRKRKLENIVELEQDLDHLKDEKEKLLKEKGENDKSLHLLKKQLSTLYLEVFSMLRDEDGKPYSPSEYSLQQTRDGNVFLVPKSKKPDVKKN

Activity [7]: Active
Compound: CCCCn1cc(C/C(C(=O)/C=C/c2ccc(OC)cc2)=C(O)\C=C\c2ccc(OC)cc2)nn1
inhibition [1]: Active | Activity [2]: Active | Activity [3]: 95.238% | Activity [4]: 93.831% | Activity [5]: Non-Toxic | Activity [6]: 40% | Activity [8]: Non-Toxic | inhibition [9]: Active | Activity [10]: 85.461% | Activity [11]: Active | Activity [12]: Active | Activity [13]: Active | Activity [14]: inactive | Activity [15]: Active | Activity [16]: Active | Activity [17]: 88.099% | Activity [18]: Toxic | MTC [19]: 10 µM | Activity [20]: Active | Activity [21]: 71.309% | Activity [22]: Active
